These results are taken from ChEMBL document CHEMBL1131316, “Potent antagonists of somatostatin: synthesis and biology” (J Med Chem, 1998).

Positions of bridges follow the written chain, without caps; N, C: chain ends. Non-standard residues stand in square brackets, D forms with d. Residues, ends and D or L forms follow the SMILES beside them. dBip = N[C@H](Cc1ccc(-c2ccccc2)cc1)C(=O)O; dPhe(4-Cl) = N[C@H](Cc1ccc(Cl)cc1)C(=O)O; 2Nal = N[C@@H](Cc1ccc2ccccc2c1)C(=O)O; d2Nal = N[C@H](Cc1ccc2ccccc2c1)C(=O)O; 3Pal = N[C@@H](Cc1cccnc1)C(=O)O

For one assay, the target named is Somatostatin receptor. Kind of assay: Compound was tested for in vitro SRIF inhibition of GH release in rats. In kind it is functional. In a few lines: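 Adult male rat anterior pituitary cells, dispersed with trypsin/DNase, cultured 4-5 days. Then 3 h at 37 °C in medium 199 with 1% BSA, GHRH(1-29)NH2 1 nM and SRIF 1 nM, with analogue at six doses (up to 10 µM, some to 100 µM), triplicate wells. GH in medium measured by double-antibody RIA. Antagonist IC50 taken from n separate dose-response curves.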

The target of assay [1] is Somatostatin receptor type 4 (Homo sapiens, UniProt P31391). Kind of assay: Binding affinity towards cloned human somatostatin 4 (hsst) receptor.
The target in assay [2] is Somatostatin receptor type 1 (Homo sapiens, UniProt P30872). The experiment in a line: Binding affinity towards cloned human somatostatin 1 (hsst) receptor. In a few lines:
(§1)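 Membranes from CHO-K1 cells stably transfected with the human receptor subtype (calcium phosphate transfection, G418 selection), homogenised and washed in Tris-HCl. Separated by filtration on PEI-soaked GF/C filters; nonspecific binding with 1.0 µM SRIF.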

Assay [3] addresses Somatostatin receptor type 2 (Homo sapiens, UniProt P30874). Kind of assay: Binding affinity towards cloned human somatostatin 2 (hsst) receptor. In a few lines: as §1
Assay [4] deals with Somatostatin receptor type 3 (Homo sapiens, UniProt P32745). Kind of assay: Binding affinity towards cloned human somatostatin 3 (hsst) receptor. The procedure, abridged: as §1
In assay [5] the target is Somatostatin receptor type 5 (Homo sapiens, UniProt P35346). Kind of assay: Binding affinity towards cloned human somatostatin 5 (hsst) receptor. In a few lines:
as §1

Chain of Somatostatin receptor type 5 (P35346 whole entry): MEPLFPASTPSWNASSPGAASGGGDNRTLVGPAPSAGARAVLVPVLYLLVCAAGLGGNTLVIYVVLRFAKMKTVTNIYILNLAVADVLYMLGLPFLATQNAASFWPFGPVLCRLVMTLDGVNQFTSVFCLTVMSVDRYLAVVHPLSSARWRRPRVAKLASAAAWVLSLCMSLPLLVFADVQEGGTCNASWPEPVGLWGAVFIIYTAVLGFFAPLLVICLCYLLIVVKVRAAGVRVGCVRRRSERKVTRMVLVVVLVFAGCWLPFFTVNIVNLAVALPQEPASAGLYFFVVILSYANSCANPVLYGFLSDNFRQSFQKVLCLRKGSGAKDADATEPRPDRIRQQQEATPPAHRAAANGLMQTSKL
Chain of Somatostatin receptor type 3 (P32745 whole entry): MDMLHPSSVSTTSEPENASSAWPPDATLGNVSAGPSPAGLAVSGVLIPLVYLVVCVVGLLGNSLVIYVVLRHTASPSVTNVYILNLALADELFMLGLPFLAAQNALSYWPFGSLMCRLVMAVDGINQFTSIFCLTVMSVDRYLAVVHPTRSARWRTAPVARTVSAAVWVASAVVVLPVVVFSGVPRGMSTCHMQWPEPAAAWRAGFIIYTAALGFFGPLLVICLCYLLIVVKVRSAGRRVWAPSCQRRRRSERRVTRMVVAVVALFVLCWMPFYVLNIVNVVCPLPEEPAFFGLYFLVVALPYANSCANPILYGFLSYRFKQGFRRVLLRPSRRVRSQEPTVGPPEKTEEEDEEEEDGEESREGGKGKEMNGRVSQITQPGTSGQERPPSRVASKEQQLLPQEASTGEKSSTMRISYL
Chain of Somatostatin receptor type 4 (P31391 whole entry): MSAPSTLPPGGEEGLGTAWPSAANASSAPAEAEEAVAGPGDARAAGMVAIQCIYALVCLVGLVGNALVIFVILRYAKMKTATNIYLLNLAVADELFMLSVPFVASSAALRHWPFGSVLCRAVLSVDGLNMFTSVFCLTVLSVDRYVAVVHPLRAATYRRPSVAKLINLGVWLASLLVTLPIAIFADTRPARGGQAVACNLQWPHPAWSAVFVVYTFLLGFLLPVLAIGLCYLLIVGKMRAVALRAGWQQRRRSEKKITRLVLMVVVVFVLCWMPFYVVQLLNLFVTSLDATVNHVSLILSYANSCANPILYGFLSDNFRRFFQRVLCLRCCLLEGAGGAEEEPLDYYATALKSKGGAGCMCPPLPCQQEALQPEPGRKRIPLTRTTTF
Chain of Somatostatin receptor type 2 (P30874 whole entry): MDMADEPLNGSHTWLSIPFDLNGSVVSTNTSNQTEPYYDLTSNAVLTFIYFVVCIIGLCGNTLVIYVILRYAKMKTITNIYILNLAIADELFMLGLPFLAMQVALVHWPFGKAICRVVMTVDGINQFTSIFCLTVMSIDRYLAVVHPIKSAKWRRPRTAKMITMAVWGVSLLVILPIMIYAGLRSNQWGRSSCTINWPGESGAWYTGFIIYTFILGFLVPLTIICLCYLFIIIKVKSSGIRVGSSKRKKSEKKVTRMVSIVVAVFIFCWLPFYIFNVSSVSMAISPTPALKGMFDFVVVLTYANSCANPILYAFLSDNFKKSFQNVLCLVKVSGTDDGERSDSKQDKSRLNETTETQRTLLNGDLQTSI
Chain of Somatostatin receptor type 1 (P30872 whole entry): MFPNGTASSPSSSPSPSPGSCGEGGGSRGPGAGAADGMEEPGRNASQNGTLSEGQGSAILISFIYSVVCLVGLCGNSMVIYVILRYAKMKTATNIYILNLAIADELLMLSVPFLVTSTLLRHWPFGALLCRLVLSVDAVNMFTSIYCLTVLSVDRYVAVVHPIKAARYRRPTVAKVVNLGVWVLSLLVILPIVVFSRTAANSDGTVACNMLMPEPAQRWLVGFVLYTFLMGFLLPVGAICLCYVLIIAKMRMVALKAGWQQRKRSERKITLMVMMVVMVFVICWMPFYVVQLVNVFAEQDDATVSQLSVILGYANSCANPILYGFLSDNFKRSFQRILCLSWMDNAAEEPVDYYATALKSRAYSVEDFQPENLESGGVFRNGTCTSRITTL

By IC50 is commonly meant the concentration needed to halve the response being measured. As to `CC(C)[C@@H]1NC(=O)[C@H](CCCCN)NC(=O)[C@@H](Cc2c[nH]c3ccccc23)NC(=O)[C@H](Cc2ccc(O)cc2)NC(=O)[C@@H](NC(=O)[C@@H](N)Cc2ccc3ccccc3c2)CSSC[C@H](C(=O)N[C@@H](Cc2ccc3ccccc3c2)C(N)=O)NC1=O`, the IC50 against Somatostatin receptor is 35.3 nM.
A word on the Ki: it is the dissociation constant of the complex between target and ligand, obtained from inhibition or displacement. `C[C@@H](O)[C@@H]1NC(=O)[C@H](CCCCN)NC(=O)[C@@H](Cc2c[nH]c3ccccc23)NC(=O)[C@H](Cc2ccc(O)cc2)NC(=O)[C@H](NC(=O)[C@H](N)Cc2ccc3ccccc3c2)CSSC[C@@H](C(=O)N[C@@H](Cc2ccc3ccccc3c2)C(N)=O)NC1=O`: the IC50 in assay [1] is 605 nM; in assay [2] it was 1040 nM; on Somatostatin receptor, 180000 nM. For the same compound, the Ki in assay [3] stood at 202 nM.
As to `C[C@@H](O)[C@H](NC(=O)[C@@H]1CSSC[C@@H](NC(=O)[C@@H](N)Cc2ccccc2)C(=O)N[C@@H](Cc2cccnc2)C(=O)N[C@H](Cc2c[nH]c3ccccc23)C(=O)N[C@@H](CCCCN)C(=O)N[C@@H]([C@@H](C)O)C(=O)N1)C(N)=O`, the IC50 worked out at 934 nM in assay [4], 1000 nM in assay [1], 1000 nM in assay [2] and 905 nM against Somatostatin receptor. Further, the Ki is 291 nM in assay [3] and 2360 nM in assay [5].
As for `C[C@@H](O)[C@H](NC(=O)[C@@H]1CSSC[C@@H](NC(=O)[C@@H](N)Cc2ccc(O)cc2)C(=O)N[C@@H](Cc2cccnc2)C(=O)N[C@H](Cc2c[nH]c3ccccc23)C(=O)N[C@@H](CCCCN)C(=O)N[C@@H]([C@@H](C)O)C(=O)N1)C(N)=O`, the IC50 in assay [4] stood at 1380 nM; in assay [1], 1000 nM; in assay [2], 1000 nM; on Somatostatin receptor it was 98650 nM. The compound also had a Ki in assay [3] of 1000 nM.
In the case of `CC(C)[C@@H]1NC(=O)[C@H](CCCCN)NC(=O)[C@@H](Cc2c[nH]c3ccccc23)NC(=O)[C@H](Cc2cccnc2)NC(=O)[C@H](NC(=O)[C@@H](N)Cc2ccc3ccccc3c2)CSSC[C@@H](C(=O)N[C@@H](Cc2cccc(-c3ccccc3)c2)C(N)=O)NC1=O`, the concentration for half-maximal inhibition (IC50) at Somatostatin receptor is 56 nM.
Same read-out and setting: the result for `CC(C)[C@@H]1NC(=O)[C@H](CCCCN)NC(=O)[C@@H](Cc2c[nH]c3ccccc23)NC(=O)[C@H](Cc2ccc(O)cc2)NC(=O)[C@H](NC(=O)[C@@H](N)Cc2ccc3ccccc3c2)CSSC[C@@H](C(=O)NC(C)(C)C)NC1=O` reads 108600 nM; that for `CC(C)[C@@H]1NC(=O)[C@H](CCCCN)NC(=O)[C@@H](Cc2c[nH]c3ccccc23)NC(=O)[C@H](Cc2ccc(O)cc2)NC(=O)[C@H](NC(=O)[C@@H](N)Cc2ccc(O)cc2)CSSC[C@@H](C(=O)N[C@H](Cc2ccc3ccccc3c2)C(N)=O)NC1=O`, 64.8 nM.
With `CC(C)[C@@H]1NC(=O)[C@H](CCCCN)NC(=O)[C@@H](Cc2c[nH]c3ccccc23)NC(=O)[C@H](Cc2ccc(O)cc2)NC(=O)[C@H](NC(=O)[C@@H](N)Cc2ccc3ccccc3c2)CSSC[C@@H](C(=O)N[C@H](Cc2ccc3ccccc3c2)C(N)=O)NC1=O`, the IC50 in assay [4] came out at 2280 nM; in assay [1] it was 1000 nM; in assay [2], 1000 nM; on Somatostatin receptor, 280 nM. The Ki in assay [3] worked out at 46.1 nM; in assay [5] it was 1250 nM.
The compound `CC(C)[C@@H]1NC(=O)[C@H](CCCCN)NC(=O)[C@@H](Cc2c[nH]c3ccccc23)NC(=O)[C@H](Cc2ccc(O)cc2)NC(=O)[C@H](NC(=O)[C@H](N)Cc2ccc3ccccc3c2)CSSC[C@H](C(=O)N[C@H](Cc2ccc3ccccc3c2)C(N)=O)NC1=O` returned an IC50 against Somatostatin receptor of 375 nM.
With `CC(=O)N[C@@H](Cc1ccc2ccccc2c1)C(=O)N[C@@H]1CSSC[C@@H](C(=O)N[C@@H](Cc2ccc3ccccc3c2)C(N)=O)NC(=O)[C@H](C(C)C)NC(=O)[C@H](CCCCN)NC(=O)[C@@H](Cc2c[nH]c3ccccc23)NC(=O)[C@H](Cc2ccc(O)cc2)NC1=O` (Ac-[2Nal][dC]Y[dW]KVC[2Nal]-NH2; disulfide 2-7), the half-maximal inhibitory concentration (IC50) in assay [4] is 144 nM; in assay [1] it was 1000 nM; in assay [2], 1020 nM; at Somatostatin receptor, 56.7 nM. The results for the Ki in assay [3] and in assay [5] were 48.2 nM and 130 nM, respectively.
Consider `CC(C)[C@@H]1NC(=O)[C@H](CCCCN)NC(=O)[C@@H](Cc2c[nH]c3ccccc23)NC(=O)[C@H](Cc2cccnc2)NC(=O)[C@H](NC(=O)[C@@H](N)Cc2ccccc2)CSSC[C@@H](C(=O)N[C@@H](Cc2ccc3ccccc3c2)C(N)=O)NC1=O` (H-F[dC][3Pal][dW]KVC[2Nal]-NH2; disulfide 2-7), for which the IC50 in assay [4] is 373 nM; in assay [1], 1000 nM; in assay [2] it was 535 nM; against Somatostatin receptor it was 58 nM. Besides, the Ki was 123 nM in assay [3] and 769 nM in assay [5].
As to `CC(C)[C@@H]1NC(=O)[C@H](CCCCN)NC(=O)[C@@H](Cc2c[nH]c3ccccc23)NC(=O)[C@H](Cc2c[nH]cn2)NC(=O)[C@H](NC(=O)[C@@H](N)Cc2ccc3ccccc3c2)CSSC[C@@H](C(=O)N[C@@H](Cc2ccc3ccccc3c2)C(N)=O)NC1=O` (H-[2Nal][dC]H[dW]KVC[2Nal]-NH2; disulfide 2-7), the IC50 in assay [4] amounted to 68 nM; in assay [1], 943 nM; in assay [2], 1000 nM; against Somatostatin receptor, 53 nM. Also, the Ki in assay [3] was 82.5 nM; in assay [5], 501 nM.
As to `CC(C)[C@@H]1NC(=O)[C@H](CCCCN)NC(=O)[C@@H](Cc2c[nH]c3ccccc23)NC(=O)[C@H](Cc2ccc(O)cc2)NC(=O)[C@H](NC(=O)[C@@H](N)Cc2ccc3ccccc3c2)CSSC[C@@H](C(=O)N[C@@H](Cc2ccc(O)cc2)C(N)=O)NC1=O` (H-[2Nal][dC]Y[dW]KVCY-NH2; disulfide 2-7), the IC50 against Somatostatin receptor came out at 50 nM.
On to `CC(C)[C@@H]1NC(=O)[C@H](CCCCN)NC(=O)[C@@H](Cc2c[nH]c3ccccc23)NC(=O)[C@H](Cc2cccnc2)NC(=O)[C@H](NC(=O)[C@@H](N)Cc2ccc3ccccc3c2)CSSC[C@@H](C(=O)N[C@@H](Cc2ccc3ccccc3c2)C(N)=O)NC1=O` (H-[2Nal][dC][3Pal][dW]KVC[2Nal]-NH2; disulfide 2-7), for which the IC50 turned out to be 171 nM in assay [4], 1000 nM in assay [1], 506 nM in assay [2] and 15.1 nM on Somatostatin receptor. The Ki is 75.9 nM in assay [3] and 524 nM in assay [5].
Take `CC(C)[C@H](NC(=O)[C@H](CCCCN)NC(=O)[C@@H](Cc1c[nH]c2ccccc12)NC(=O)[C@H](Cc1ccc(O)cc1)NC(=O)[C@@H](Cc1ccc(Cl)cc1)NC(=O)[C@@H](N)Cc1ccc2ccccc2c1)C(=O)N[C@@H](Cc1ccccc1)C(=O)N[C@H](C(N)=O)[C@@H](C)O` (H-[2Nal][dPhe(4-Cl)]Y[dW]KVFT-NH2): the IC50 in assay [4] was found to be 1130 nM; in assay [1], 2840 nM; in assay [2], 1000 nM; against Somatostatin receptor, 3030 nM. Further, the Ki in assay [3] came to 706 nM; in assay [5], 1840 nM.
As for `CC(C)[C@H](NC(=O)[C@H](CCCCN)NC(=O)[C@@H](Cc1c[nH]c2ccccc12)NC(=O)[C@H](Cc1ccc(O)cc1)NC(=O)[C@@H](Cc1ccc(Cl)cc1)NC(=O)[C@H](N)Cc1ccc2ccccc2c1)C(=O)N[C@@H](Cc1ccccc1)C(=O)N[C@H](C(N)=O)[C@@H](C)O` (H-[d2Nal][dPhe(4-Cl)]Y[dW]KVFT-NH2), the IC50 in assay [4] stood at 89.9 nM; in assay [1] it was 1000 nM; in assay [2], 1000 nM; on Somatostatin receptor it was 3960 nM. The Ki stood at 144 nM in assay [3] and 21.6 nM in assay [5].
With `CC(C)[C@@H]1NC(=O)[C@H](CCCCN)NC(=O)[C@@H](Cc2c[nH]c3ccccc23)NC(=O)[C@H](Cc2ccc(O)cc2)NC(=O)[C@H](NC(=O)[C@H](N)Cc2ccc(-c3ccccc3)cc2)CSSC[C@@H](C(=O)N[C@@H](Cc2ccc3ccccc3c2)C(N)=O)NC1=O` (H-[dBip][dC]Y[dW]KVC[2Nal]-NH2; disulfide 2-7), the IC50 in assay [4] was found to be 466 nM; in assay [1], 1000 nM; in assay [2], 1440 nM; at Somatostatin receptor, 810 nM. Also, the Ki in assay [3] is 793 nM; in assay [5], 243 nM.
Regarding `CC(C)[C@@H]1NC(=O)[C@H](CCCCN)NC(=O)[C@@H](Cc2c[nH]c3ccccc23)NC(=O)[C@H](Cc2ccc(O)cc2)NC(=O)[C@@H](NC(=O)[C@H](N)Cc2ccc3ccccc3c2)CSSC[C@H](C(=O)N[C@@H](Cc2ccc3ccccc3c2)C(N)=O)NC1=O` (stereo in doubt; 23), the IC50 in assay [4] was 292 nM; in assay [1] it was 312 nM; in assay [2] it was 494 nM; against Somatostatin receptor, 1360 nM. The Ki in assay [3] amounted to 68.5 nM; in assay [5] it was 744 nM.
